# Assay outcomes as filed in PubChem BioAssay.
# TRPML3 ag = human mucolipin-3 channel agonism | hit rate 0.29% among 220,000 | Q8TDD5 | AID 1448 | HEK293 TRPML3-YFP, Fluo-8 calcium fluorescence; 100% = the carbachol control signal | activation, % at 3 µM;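 active means activation above its plate's cutoff, the mean activation of the plate's test wells plus 3 SD, cut at about 12% in these data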;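 further: 0% = DMSO only wells and 100% = carbachol wells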
#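 Test system: TRPML3-YFP stable HEK293 cells. Doses: single point at 3 µM. Incubation: dye loading 1 h 37 °C then 30 min ambient, 125 s read. Signal: Fluo-8 calcium dye fluorescence, ex 470-495, em 515-575 nm. Measure: percent activation from peak-to-basal fluorescence ratio, scaled between DMSO and carbachol.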
# TAAR1 antagonist = human TAAR1 antagonism; CHO RD-HGA16 TAAR1, Fluo-8 calcium fluorescence, antagonist; inhibition, % at 3 µM; hit rate 1.5% among 360,000; AID 624466;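 active means inhibition above a per-plate cutoff, the mean inhibition of test compounds on that plate plus 3 SD, cut at about 49% in these data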;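 further: 0% = DMSO plus EC80 beta-PEA response and 100% = DMSO alone without agonist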
# Target sequence (Q96RJ0 whole entry, looked up): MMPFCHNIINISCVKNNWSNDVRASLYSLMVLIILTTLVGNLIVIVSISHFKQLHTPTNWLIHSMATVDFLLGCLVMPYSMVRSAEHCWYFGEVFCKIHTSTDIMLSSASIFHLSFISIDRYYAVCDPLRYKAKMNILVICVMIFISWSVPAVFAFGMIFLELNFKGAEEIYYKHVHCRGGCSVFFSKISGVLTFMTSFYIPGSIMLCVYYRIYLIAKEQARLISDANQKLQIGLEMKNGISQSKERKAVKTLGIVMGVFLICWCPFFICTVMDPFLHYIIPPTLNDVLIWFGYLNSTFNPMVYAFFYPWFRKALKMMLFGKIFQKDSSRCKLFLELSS
#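 System: CHO RD-HGA16 cells bearing hTAAR1. Reagent: EC80 β-phenethylamine stimulus. Schedule: seeding 17-24 h prior, 75-min 37 °C, 30-min RT dye loading. Signal: Fluo-8 intracellular calcium dye fluorescence, real-time kinetic reads. Read-out: % inhibition from peak post-agonist over basal fluorescence ratio. Benchmarks: vehicle wells and EC80 agonist wells. Replicates: n of 1.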
# TAAR1 agonist = human TAAR1 agonism. CHO RD-HGA16 TAAR1, Fluo-8 calcium fluorescence; vehicle wells 0%, saturating PEA agonist 100%. activation, % at 3 µM. hit rate 0.99% among 360,000. AID 624467;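 active means activation above the mean activation of all test compounds in the run plus 3 SD, cut at about 38% in these data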
#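 Assay system: CHO-derived RD-HGA16 cells with stable Gα16 and human TAAR1; timing: 17-24 h seeding, 75 min 37 °C dye, 30 min RT; read-out: % activation from peak over basal fluorescence ratio, DMSO-to-PEA scaled; measured by: kinetic Fluo-8 calcium fluorescence; benchmarks: low control DMSO, high control PEA (EC100); doses: 3 µM single concentration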
# GPR7 antagonist = antagonists of human GPR7 (neuropeptides B/W receptor 1). P48145. GPR7-expressing cells, fluorescence antagonist assay. inhibition, % at 4.4 µM. hit rate 1.1% among 290,000; in the data active means inhibition above about 16%, passing the limit was not always enough;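 further: cells stimulated with the agonist NPW; 0% = agonist with vehicle and 100% = vehicle without agonist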
# Target sequence (P48145 whole entry, looked up): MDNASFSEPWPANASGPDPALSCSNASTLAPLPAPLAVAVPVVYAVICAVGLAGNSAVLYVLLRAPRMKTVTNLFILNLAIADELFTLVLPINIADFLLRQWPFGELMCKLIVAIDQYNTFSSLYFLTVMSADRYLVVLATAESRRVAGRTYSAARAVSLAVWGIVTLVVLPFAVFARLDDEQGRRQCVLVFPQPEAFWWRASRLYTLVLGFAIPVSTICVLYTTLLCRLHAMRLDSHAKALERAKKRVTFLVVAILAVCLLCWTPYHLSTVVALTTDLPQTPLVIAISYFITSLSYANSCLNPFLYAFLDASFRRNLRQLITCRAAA
# LANA-H2B inh = blocks KSHV LANA binding to histone H2A/H2B; inhibition, % (test concentration not listed); cell-free LANA-H2A/H2B peptide, fluorescence polarization; hit rate 0.6% among 320,000; Q9QR71; AID 2629; in the data active means inhibition mostly above about 10%, no sharp cut-off; inactive means mostly below about 6.7%
# TRPN1 ag = agonists of zebrafish TRPN1 channel | HEK293 zebrafish TRPN1-YFP, Fluo-8 calcium fluorescence; 100% = response to 87 µM carbachol | activation, % at 3 µM | AID 1424 | hit rate 0.18% among 220,000;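 active means activation above its plate's cutoff, the mean activation of test wells on that plate plus 3 SD, cut at about 19% in these data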;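 further: 0% = DMSO alone and 100% = 87 µM carbachol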
#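 Material: zebrafish TRPN1-YFP in HEK293 cells; Doses: single test compound dose, 3 µM nominal, 0.3% DMSO; Timing: dye loading 1 h at 37 °C, then 30 min room temperature; Technique: intracellular calcium fluorescence with Fluo-8; Benchmarks: high carbachol 87 µM, low DMSO alone.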
# TAAR1 nonsel count = nonselective antagonism, TAAR1 counter-screen; counterscreen cell line, calcium fluorescence, antagonist mode; hit rate 77% among 2,400; shares compounds with TAAR1 antagonist; inhibition, % at 3 µM; in the data active means inhibition above about 22%;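 further: CHO-Ga16 host cells stimulated with ATP at an EC80 level; 0% = agonist EC80 plus vehicle and 100% = vehicle without agonist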
# TAAR1 antag conf = human TAAR1 antagonism, confirmed. shares compounds with TAAR1 antagonist. TAAR1-expressing cells, fluorescence antagonist read-out. inhibition, % at 3 µM. hit rate 40% among 2,400; in the data active means inhibition above about 49%;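 further: CHO-Ga16 host cells challenged with agonist PEA near its EC80; 0% = agonist at EC80 plus vehicle and 100% = vehicle with no agonist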
# Ga16 nonsel ag = counter-screen for TAAR1 antagonists: nonselective Ga16 agonists. shares compounds with TAAR1 antagonist. Ga16-expressing cells, calcium fluorescence, agonist counterscreen. activation, % at 3 µM. hit rate 18% among 2,400. AID 651953; in the data active means activation above about 12%;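 further: 0% = vehicle wells and 100% = saturating stimulus response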
# TAAR1 ag count = counter-screen for human TAAR1 antagonists: TAAR1 agonists | hit rate 2% among 2,400 | activation, % at 3 µM | shares compounds with TAAR1 antagonist | hTAAR1 cell line, fluorescence activation, agonist mode | AID 651955; in the data active means activation above about 37%;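 further: CHO cells stably expressing TAAR1 with calcium dye readout; 0% = DMSO vehicle and 100% = full agonist response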
# Numbers without * were called inactive; . = no result shown. Hits are enriched below; roughly 3.4% of the tested compounds scored in any of these assays.
SMILES,TRPML3 ag,TAAR1 antagonist,TAAR1 agonist,GPR7 antagonist,LANA-H2B inh,TRPN1 ag,TAAR1 nonsel count,TAAR1 antag conf,Ga16 nonsel ag,TAAR1 ag count
Cc1cc(C)c(S(=O)(=O)c2ccccc2C)c(OCCN(C)C)n1,.,-8,0,-2,0,.,.,.,.,.
COc1ccccc1N1CCN(C(=O)CN2C(=O)c3cccc4cccc(c34)C2=O)CC1,0,19,4,-11,3,0,.,.,.,.
COC(=O)C1=C(C)N(Cc2ccc(F)cc2)C(=S)NC1c1cccc(OC)c1 (centres undefined),.,57*,-1,.,.,.,24*,41,2,3
COc1ccc(OC)c(NC(=O)Cc2csc(NC(=O)Nc3ccccc3OC)n2)c1,.,65*,23,.,-4,.,39*,54*,11,12
COc1ccc(CCN=C(N)C(C)c2ccccc2)cc1OC (centres undefined),0,-23,4,-7,-6,0,.,.,.,.
COc1ccccc1NC(=O)CSc1nnc(-c2ccc(C)cc2)o1,0,0,3,3,3,1,.,.,.,.
O=C(COC(=O)c1ccccc1Nc1ccc(SC(F)F)cc1)NCc1ccco1,0,52*,7,-2,1,0,18,22,0,-2
COc1cccc(C(=O)Nc2ccc(C(=O)c3ccccc3)cc2)c1,.,67*,7,8,-21,.,32*,41,8,2
Cc1ccc2cccc(OCC(=O)Nc3cccc(S(=O)(=O)N4CCCC4)c3)c2n1,.,75*,15,.,0,.,34*,57*,9,7
COc1ccc(C2C(C(=O)N3CCN(c4ccccn4)CC3)CC(=O)N2c2ccc(OC)cc2)cc1 (centres undefined),1,57*,20,-9,0,4,26*,46,13*,12
CCN1CCN(Cc2ccc(NC(=O)c3cccc(-c4ccc5nc(NC(=O)C6CC6)sc5n4)c3)cc2C(F)(F)F)CC1,.,66*,17,.,.,.,44*,60*,11,12
Cc1ccc2c(c1)C(=O)C(=O)N2Cc1ccc(Br)cc1,.,82*,18,.,-1,.,19,43,8,0
Cc1nc(-c2cccc(NC(=O)COc3ccc(Cl)cc3)c2)cs1,.,55*,0,-21,-7,.,30*,43,5,0
COc1ccc(OCCCC(=O)Nc2ccc(N3CCCCC3)cc2)cc1,0,-11,0,-6,2,-1,.,.,.,.
Cc1ccccc1CSCC(=O)c1c(N)n(CC(C)C)c(=O)n(C)c1=O,1,41,29,5,-3,3,.,.,.,.
CCN1C(=O)C(CC(=O)Nc2ccc(OC)cc2)N(CCc2ccc(F)cc2)C1=S (centres undefined),1,69*,11,13,-11,3,42*,59*,13*,12
OCCN1CCN(c2ncnc3c2c(-c2ccccc2)cn3-c2ccc(Br)cc2)CC1,1,24,6,1,.,2,.,.,.,.
CC(C)(C)OC(=O)NCc1ccc(CNC(=O)c2[nH]cnc2C(=O)Nc2ccccc2F)cc1,.,71*,13,.,.,.,42*,46,11,13
COC(=O)C1=C(C)N(Cc2ccc(C(F)(F)F)cc2)C(=NCc2ccccc2)NC1c1ccc(C(F)(F)F)cc1 (centres undefined),.,55*,23,.,.,.,41*,33,21*,44*
COc1ccc(CCNC(=O)c2ccccc2NC(=O)C2=C(C)OCCS2)cc1OC,.,70*,15,-14,0,.,30*,51*,10,15
c1ccc(Cn2ncc3c(N4CCCCC4)ncnc32)cc1,0,2,-1,8,-6,1,.,.,.,.
O=C(c1ccccc1)c1ccc2nc(-c3ccc(NC(=O)c4ccccc4F)cc3)[nH]c2c1,1,59*,21,-15,-6,2,29*,59*,9,7
Cn1c2ccccc2c(=O)c2ccc(C#CC3(O)CCCCC3)cc21,.,71*,20,-6,-6,.,38*,55*,11,9
Cc1ccc(C)c(N2CCN(C(=O)c3ccc(CSc4nc5ccncc5[nH]4)cc3)CC2)c1,0,50*,7,6,-1,1,36*,36,12*,22
O=C1NCN(c2ccccc2)C12CCN(CCCC(c1ccc(F)cc1)c1ccc(F)cc1)CC2,0,78*,37,-4,-5,-2,47*,48,20*,35
SMILES,TRPML3 ag,TAAR1 antagonist,TAAR1 agonist,GPR7 antagonist,LANA-H2B inh,TRPN1 ag,TAAR1 nonsel count,TAAR1 antag conf,Ga16 nonsel ag,TAAR1 ag count
COc1ccc(C(=O)Nc2ccc(N3CCCC3)cc2)cc1,0,-9,0,-4,-3,0,.,.,.,.
CCOC(=O)CCCSc1nnc(CCCCCN2C(=O)c3cccc4cccc(c34)C2=O)o1,0,58*,6,-6,4,2,37*,48,8,4
COc1cccc(CNS(=O)(=O)c2c(C)[nH]c(C)c2C(=O)N2CCCCC2)c1,.,-15,4,-5,-6,.,.,.,.,.
CCOC(=O)C1CCCN(c2cc(C)nc3cc(-c4ccc(Cl)cc4)nn23)C1 (centres undefined),0,-8,3,-2,-2,0,.,.,.,.
CCOC(=O)C1CCCN(C2=C(NS(=O)(=O)c3ccc(Br)cc3)C(=O)c3ccccc3C2=O)C1 (centres undefined),.,62*,21,-15,1,.,26*,38,0,12
CCCCCn1c(SCC2CCCO2)nc2cc(C(=O)N3CCC(C(N)=O)CC3)ccc2c1=O (centres undefined),1,25,19,-5,3,3,.,.,.,.
CCCCOc1ccc(C(=O)NC2CCCCN(C)C2=O)cc1 (centres undefined),.,2,1,.,.,.,.,.,.,.
O=C(COC(=O)c1cc2ccccc2cc1O)Nc1ccccc1F,.,25,26,.,11,.,.,.,.,.
O=C(NCc1ccccc1)c1[nH]c(C(F)(F)F)nc1-c1ccccc1,.,-21,5,.,.,.,.,.,.,.
